Data reported in ChEMBL document CHEMBL1681688, “Design and evaluation of a 2-(2,3,6-trifluorophenyl)acetamide derivative as an agonist of the GPR119 receptor” (Bioorg Med Chem Lett, 2011).

How the values were obtained:
[1] = biological target: T1, Glucose-dependent insulinotropic receptor (Homo sapiens, UniProt Q8TDV5); assay: Agonist activity against human GPR119 receptor expressed in HEK293 cells assessed as beta-lactamase production by cAMP response element assay; format: functional, cell-based
T1 sequence (Q8TDV5 whole entry): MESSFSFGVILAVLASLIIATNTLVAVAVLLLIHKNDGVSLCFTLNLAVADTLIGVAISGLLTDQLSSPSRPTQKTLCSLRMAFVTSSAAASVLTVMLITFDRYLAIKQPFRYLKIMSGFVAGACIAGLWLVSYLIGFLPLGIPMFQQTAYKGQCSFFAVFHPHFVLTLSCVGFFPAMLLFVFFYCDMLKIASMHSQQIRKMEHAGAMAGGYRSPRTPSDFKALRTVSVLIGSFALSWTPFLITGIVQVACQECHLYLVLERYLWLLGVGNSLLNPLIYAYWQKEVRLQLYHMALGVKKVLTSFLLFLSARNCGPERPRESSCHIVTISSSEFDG

[2] = biological target: T2, Glucose-dependent insulinotropic receptor (Homo sapiens) (UniProt Q8TDV5); assay: Intrinsic activity against human GPR119 receptor expressed in HEK293 cells assessed as beta-lactamase production by cAMP response element assay; format: functional, cell-based
T2 sequence (whole entry): T1 sequence (Q8TDV5 whole entry)
In short: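 Human recombinant cell-based cAMP functional assay, read as intrinsic activity. The number of runs varies by compound, with SD reported where n >2.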

[3] = Intrinsic clearance in human liver microsomes; format: ADME, Microsome
[4] = Lipophilicity, log D of the compound; format: physicochemical; details: octanol/water

Row | Compound | EC50 [1] [nM] | Intrinsic activity [2] [%] | CLint scaled [3] [mL/min/kg] | logD [4]
1 | CC(CNC(=O)Cc1c(F)ccc(F)c1F)C1CCN(C(=O)OC(C)(C)C)CC1 (stereo not drawn) | 13 | 87 | 230 | 
2 | CC(CNC(=O)Cc1cccc(F)c1F)C1CCN(C(=O)OC(C)(C)C)CC1 (stereo not drawn) | 75 | 107 | > 300 | 
3 | CC(CNC(=O)Cc1ccc(-n2cnnn2)cc1)C1CCN(C(=O)OC(C)(C)C)CC1 (stereo not drawn) | 267 | 72 | > 270 | 
4 | C[C@H](CNC(=O)Cc1c(F)ccc(F)c1F)C1CCN(C(=O)OC2(C)CC2)CC1 | 44 | 124 | > 300 | 3.9
5 | CC(C)OC(=O)N1CCC(CCNC(=O)Cc2c(F)ccc(F)c2F)CC1 | 409 | 68 |  | 3.4
6 | C[C@@H](CNC(=O)Cc1c(F)ccc(F)c1F)C1CCN(C(=O)OC2(C)CC2)CC1 | 236 | 97 | 187 | 3.9
7 | CC1(OC(=O)N2CCC(CCNC(=O)Cc3c(F)ccc(F)c3F)CC2)CC1 | 868 | 111 |  | 3.5
8 | CC(CNC(=O)Cc1ccccc1)C1CCN(C(=O)OC(C)(C)C)CC1 (stereo not drawn) | 5980 | 100 | 247 | 
9 | CC(CNC(=O)Cc1ccccc1F)C1CCN(C(=O)OC(C)(C)C)CC1 (stereo not drawn) | 808 | 97 | > 300 | 
10 | CC(CNC(=O)Cc1c(F)cccc1F)C1CCN(C(=O)OC(C)(C)C)CC1 (stereo not drawn) | 120 | 101 |  | 3.9
11 | CC(C)OC(=O)N1CCC(C(C)CNC(=O)Cc2c(F)ccc(F)c2F)CC1 (stereo not drawn) | 32 | 88 | 205 | 4
12 | CC1(OC(=O)N2CCC([C@@H](F)CNC(=O)Cc3c(F)ccc(F)c3F)CC2)CC1 | 1380 | 100 | 63.8 | 3.4
13 | CC1(OC(=O)N2CCC([C@H](F)CNC(=O)Cc3c(F)ccc(F)c3F)CC2)CC1 | 80 | 107 | 42.4 | 3.4
14 | CC(CNC(=O)Cc1cccc(F)c1)C1CCN(C(=O)OC(C)(C)C)CC1 (stereo not drawn) | 340 | 102 | > 300 | 
15 | CC(CNC(=O)Cc1cc(F)ccc1F)C1CCN(C(=O)OC(C)(C)C)CC1 (stereo not drawn) | 78 | 104 | > 300 | 
16 | CC(CNC(=O)Cc1ccc(S(C)(=O)=O)cc1)C1CCN(C(=O)OC(C)(C)C)CC1 (stereo not drawn) | 884 | 47 | 136 | 
